How the values were obtained:
[1] = Plasma protein binding by equilibrium dialysis, human; assay type: in vitro ADME; details: free fraction
[2] = Intrinsic clearance in human hepatic microsomes; assay type: in vitro ADME
[3] = Intrinsic clearance in rat hepatic microsomes; assay type: in vitro ADME
MrgX1 [4] = molecular target: T1, MrgX1 (Homo sapiens, UniProt Q96LB2); test: Ca2+ imaging assay on MrgX1-expressing HEK293 cells; assay type: cell-based
Procedure, shortened: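 Ca2+ imaging in HEK293 cells expressing MrgX1, read as relative fluorescence units. Test compound was titrated alone and with a submaximal BAM8-22 level (10 nM). EC50 came from dose-response curve fitting and was not determined when Emax was <50%. Emax is given as % of a reference analogue. Three repeat experiments, mean±SEM.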

[5] = test system: 68 GPCR's, ion channels and transporters; test: EuroFin's Lead Profiling Screen binding assay panel; details: 10 μM
[6] = Plasma protein binding by equilibrium dialysis, rat; assay type: in vitro ADME; details: free fraction
MrgX1 [7] = molecular target: T1, MrgX1; test: HTS triple addition screen for MrgX1 positive allosteric modulators; assay type: cell-based; details: read-out: MrgX1 EC50; HTS screen value; HEK293 cell line stably expressing MrgX1

T1 sequence (Q96LB2 whole entry): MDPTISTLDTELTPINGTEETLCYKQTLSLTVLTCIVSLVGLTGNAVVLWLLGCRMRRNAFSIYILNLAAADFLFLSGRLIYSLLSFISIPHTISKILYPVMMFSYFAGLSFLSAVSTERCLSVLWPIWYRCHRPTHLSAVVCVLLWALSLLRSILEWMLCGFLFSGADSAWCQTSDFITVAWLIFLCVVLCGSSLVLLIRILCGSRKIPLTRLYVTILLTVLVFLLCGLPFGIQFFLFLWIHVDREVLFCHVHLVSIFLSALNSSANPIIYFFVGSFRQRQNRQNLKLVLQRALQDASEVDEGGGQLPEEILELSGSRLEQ

Which results are given for `CCOc1ccccc1NC(=O)c1ccccc1NS(=O)(=O)C1CC1` [4l, 2-(cyclopropanesulfonamido)-N-(2-ethoxyphenyl)benzamide]?
Human PPB, Percent Free Compound in Plasma [1]: 0.4%; Human CLHEP, Microsome Predicted Hepatic Clearance [2]: 15.7 mL/min/kg; Rat CLHEP, Microsome Predicted Hepatic Clearance [3]: 65.7 mL/min/kg; Activation of MrgX1 (agonistic activity) (MrgX1 [4]; in the absence of BAM8-22): does not activate MrgX1; Effect on the EMax of BAM8-22 (MrgX1 [4]; maximum concentration of BAM8-22 used): does not affect the EMax of BAM8-22; Emax as % of standard compound (4i) (MrgX1 [4]; normalized to the positive control (4i, 100%)): 195 ± 8%; EC50 (MrgX1 [4]; read-out: MrgX1 EC50, Table 3, alkylsulfonamides, in presence of BAM8-22): 190 ± 60 nM; Inhibition of radio ligand binding >50% in panel of 68 targets [5]: did not inhibit 67 of the 68 targets; Rat PPB, Percent Free Compound in Plasma [6]: 1.7%

Which EC50 (MrgX1 [7]) does the source give for `CCOc1ccccc1NC(=O)c1ccccc1NS(C)(=O)=O` [SID 4258711] here?
Its EC50 is 96 nM.

For `CSc1ccccc1NC(=O)c1ccccc1N(C)S(C)(=O)=O` [SID 4262381], which EC50 (MrgX1 [7]) is on record?
Its EC50 is 329 nM.

Which results are given for “H-VGRPEWWMDYQKRYG-OH [BAM8-22, reference compound]”?
EC50 (MrgX1 [4]; EC50 of BAM8-22 on MrgX1, with ML382): 2.9 nM; EC50 (MrgX1 [4]; EC50 of BAM8-22 on MrgX1, without ML382): 18.7 nM

Reference: PMC4276534 (ChemMedChem, 2014)
